In brackets after ≈: the same amount, converted by molar mass. Activity calls are given as the source filed them. No cut-off for these calls is given here.
Key:
Pseudomonas aeruginosa [1] = assay: Antibacterial activity against Pseudomonas aeruginosa ATCC 27853 after 24 hrs by modified broth macrodilution method; assay type: functional, organism-based
Procedure, shortened: (§1)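 Ca-MHB broth macrodilution per modified CLSI method, with serial twofold aminoglycoside dilutions and about 5 x 10^5 CFU/ml final inoculum from isolates subcultured twice on 5% blood agar. MIC was the lowest concentration with no visible growth after 24 h at 35°C in ambient air. Run in duplicate and repeated on at least one separate day.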

Pseudomonas aeruginosa [2] = assay: Bactericidal activity against Pseudomonas aeruginosa ATCC 27853 assessed as growth rate constant for the bacterial population by time-kill study; assay type: functional, organism-based
Procedure, shortened: (§2)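 Parameters were fitted by mathematical modeling to 24 h time-kill data with gentamicin at 0 to 32 mg/liter and a baseline inoculum of 10^7 CFU/ml. Intrinsic growth rate (Kg) and maximal population size came from placebo controls. Kill-function parameters were then fitted to all active-treatment data simultaneously.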

Pseudomonas aeruginosa [3] = assay: Bactericidal activity against Pseudomonas aeruginosa ATCC 27853 assessed as maximum population size by time-kill study; assay type: functional, organism-based; procedure, shortened: as §2
Pseudomonas aeruginosa [4] = assay: Bactericidal activity against Pseudomonas aeruginosa ATCC 27853 assessed as maximal kill rate constant for the bacterial population by time-kill study; assay type: functional, organism-based; procedure, shortened: as §2
Pseudomonas aeruginosa [5] = assay: Bactericidal activity against Pseudomonas aeruginosa ATCC 27853 assessed as concentration to achieve 50% of the maximal kill rate for the bacterial population by time-kill study; assay type: functional, organism-based; procedure, shortened: as §2
Pseudomonas aeruginosa [6] = assay: Ratio of Cmax to MIC for Pseudomonas aeruginosa ATCC 27853 in PK/PD model at 1500 mg administered every 12 hrs; assay type: functional
Pseudomonas aeruginosa [7] = assay: Ratio of Cmax to MIC for Pseudomonas aeruginosa ATCC 27853 in PK/PD model at 2000 mg administered every 24 hrs; assay type: functional
Acinetobacter baumannii [8] = assay: Antibacterial activity against Acinetobacter baumannii ATCC BAA 747 after 24 hrs by modified broth macrodilution method; assay type: functional; conditions: ATCC BAA 747, 24 h; procedure, shortened: as §1
Acinetobacter baumannii [9] = assay: Bactericidal activity against Acinetobacter baumannii ATCC BAA 747 assessed as growth rate constant for the bacterial population by time-kill study; assay type: functional
Procedure, shortened: (§3)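 24-h time-kill data at a baseline inoculum of 10^7 CFU/ml were fitted to a mathematical model of a heterogeneous population. The fit ran in two steps. Growth rate (Kg) and maximal population size came from placebo control experiments. Those estimates were then held fixed while the kill-function parameters (maximal kill rate, concentration for 50% of maximal kill) were fitted to all active-treatment data together.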

Acinetobacter baumannii [10] = assay: Bactericidal activity against Acinetobacter baumannii ATCC BAA 747 assessed as maximum population size by time-kill study; assay type: functional; procedure, shortened: as §3
Acinetobacter baumannii [11] = assay: Bactericidal activity against Acinetobacter baumannii ATCC BAA 747 assessed as maximal kill rate constant for the bacterial population by time-kill study; assay type: functional; procedure, shortened: as §3
Acinetobacter baumannii [12] = assay: Bactericidal activity against Acinetobacter baumannii ATCC BAA 747 assessed as concentration to achieve 50% of the maximal kill rate for the bacterial population by time-kill study; assay type: functional; procedure, shortened: as §3
Acinetobacter baumannii [13] = assay: Bactericidal activity against Acinetobacter baumannii ATCC BAA 747 at >16 mg/liter after 2 hrs by time-kill study; assay type: functional, organism-based

## GENTAMICIN
Pseudomonas aeruginosa [1]
  MBC: 2 µg/mL
  MIC: 2 µg/mL
Pseudomonas aeruginosa [2]
  Activity: 0.48 h⁻¹
Pseudomonas aeruginosa [3]
  Activity: 9.8 ×10⁸ CFU/ml
Pseudomonas aeruginosa [4]
  Activity: 4.68 h⁻¹
Pseudomonas aeruginosa [5]
  C50k: 0.72 mg/L
Pseudomonas aeruginosa [6]
  Ratio: 36
Pseudomonas aeruginosa [7]
  Ratio: 30

## NCC[C@H](O)C(=O)N[C@@H]1C[C@H](N)[C@@H](O[C@H]2O[C@H](CN)[C@@H](O)[C@H](O)[C@H]2O)[C@H](O)[C@H]1O[C@H]1O[C@H](CO)[C@@H](O)[C@H](N)[C@H]1O [AMIKACIN]
Acinetobacter baumannii [8]
  MBC: 8 µg/mL (≈ 13.7 µM)
  MIC: 4 µg/mL (≈ 6.83 µM)
Acinetobacter baumannii [9]
  Activity: 0.55 h⁻¹
Acinetobacter baumannii [10]
  Activity: 6.62 ×10⁸ CFU/ml
Acinetobacter baumannii [11]
  Activity: 27.81 h⁻¹
Acinetobacter baumannii [12]
  C50k: 1.56 mg/L
Acinetobacter baumannii [13]
  Activity: Active
Pseudomonas aeruginosa [6]
  Ratio: 13
Pseudomonas aeruginosa [7]
  Ratio: 20
